Activity calls are given as the source filed them. The rule behind the calls is not given here.
Legend:
[1] = test system: Murine hepatitis virus; assay: Antiviral activity against MHV-A59 infected in LR7 cells assessed as reduction in number of infected cells at 400 nM treated 2 hrs after post viral infection and measured after 6 hrs by DAPI staining based immunofluorescence analysis; format: functional, organism-based
How it was run: (§1)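 MHV A59 infection of LR7 cells on coverslips at MOI 1. Compound (4 nM–40 µM, tenfold dilutions) was added 2 h p.i. and cells were fixed at 8 h p.i. with 4% paraformaldehyde. Cells were permeabilized with 0.2% Triton X-100 and stained with anti-nsp2/nsp3 antiserum, an Alexa-488 secondary and DAPI. nsp2/nsp3-positive cells were counted by confocal microscopy relative to the DMSO control. ≥3 independent experiments.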

[2] = test system: Murine hepatitis virus; assay: Antiviral activity against MHV-A59 infected in LR7 cells assessed as reduction in N protein production at 400 nM treated 2 hrs after post viral infection and measured after 6 hrs by Western blot analysis; format: functional, organism-based
How it was run: (§2)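 LR7 cells (1×10^5/well) infected with MHV A59 at MOI 1 for 1 h, washed, then held in DMEM with 2% FBS. Compound (4 nM–40 µM, tenfold steps) was added at 2 h p.i. and cells were harvested at 8 h p.i. Western blot probed for MHV N protein, normalized to GAPDH and expressed relative to the 0.1% DMSO control. Mock and 400 nM bafilomycin A1 served as controls. ≥3 independent experiments.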

[3] = test system: Murine hepatitis virus; assay: Antiviral activity against MHV-A59 infected in LR7 cells assessed as reduction in N protein production measured after 6 hrs by Western blot analysis relative to control; format: functional, organism-based; settings: dose 0.004-40 µM; how it was run: as §2
[4] = test system: Murine hepatitis virus; assay: Antiviral activity against MHV-A59 infected in LR7 cells assessed as reduction in number of infected cells at 40 uM treated 2 hrs after post viral infection and measured after 6 hrs by DAPI staining based immunofluorescence analysis relative to control; format: functional; parameters: scale not given: the % may be the effect or the level left; how it was run: as §1
[5] = test system: Murine hepatitis virus; assay: Antiviral activity against MHV-A59 infected in LR7 cells assessed as reduction in N protein production at 40 uM treated 2 hrs after post viral infection and measured after 6 hrs by Western blot analysis relative to control; format: functional; parameters: scale not given: the % may be the effect or the level left; how it was run: as §2
[6] = Cytotoxicity against African green monkey Vero E6 cells assessed as maximum non-toxic concentration after 6 hrs by MTT assay; format: cell-based; settings: chlorocebus aethiops
How it was run: (§3)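 Vero E6 or LR7 cells seeded at 1×10^4/well were grown 24 h in DMEM with 10% FBS at 37 °C and 5% CO2. Serial drug dilutions (0–500 µM) were added for 6 h (legend) or 8 h (methods). Viability was normalized to the 0.1% DMSO control.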

[7] = test system: Murine hepatitis virus; assay: Antiviral activity against MHV-A59 infected in LR7 cells assessed as reduction in N protein production at 4 nM treated 2 hrs post viral infection and measured after 6 hrs by Western blot analysis; format: functional; parameters: scale not given: the % may be the effect or the level left; how it was run: as §2
[8] = test system: Murine hepatitis virus; assay: Antiviral activity against MHV-A59 infected in Vero E6 cells assessed as reduction in viral gene expression at 10 uM treated 2 hrs post viral infection and measured after 6 hrs by RT-PCR analysis; format: functional; parameters: scale not given: the % may be the effect or the level left
[9] = Cytotoxicity against mouse LR7 cells assessed as maximum non-toxic concentration after 6 hrs by MTT assay; format: cell-based; how it was run: as §3
[10] = test system: Murine hepatitis virus; assay: Antiviral activity against MHV-A59 infected in […] cells assessed as reduction in viral gene expression at 100 uM treated 2 hrs post viral infection and measured after 6 hrs by RT-PCR analysis; format: functional, organism-based
[11] = test system: Murine hepatitis virus; assay: Antiviral activity against MHV-A59 infected in LR7 cells assessed as reduction in number of infected cells at 40 nM treated 2 hrs post viral infection and measured after 6 hrs by immunofluorescence analysis; format: functional; parameters: scale not given: the % may be the effect or the level left; how it was run: as §1
[12] = Cmax in human; format: ADME
[13] = Inhibition of SARS-CoV-2 3CL protease expressed in Escherichia coli BL21 DE3 using 2-aminobenzoyl-SVTLQSG-Tyr(NO2)-R as substrate preincubated with substrate for 15 mins followed by compound addition and measured after 1 hr by FRET assay; parameters: species or system Severe acute respiratory syndrome coronavirus 2
[14] = test system: Severe acute respiratory syndrome coronavirus 2; assay: Inhibition of SARS-CoV-2 3CL protease expressed in Escherichia coli BL21 DE3 at 200 uM using 2-aminobenzoyl-SVTLQSG-Tyr(NO2)-R as substrate preincubated with substrate for 15 mins followed by compound addition and measured after 1 hr by FRET assay relative to control

SMILES: CO/C1=C\C(C)=C\[C@@H](C)[C@@H](O)[C@@H](C)C/C(C)=C/C=C/[C@H](OC)[C@@H]([C@@H](C)[C@@H](O)[C@H](C)[C@@]2(O)C[C@@H](O)[C@H](C)[C@@H](C(C)C)O2)OC1=O
- Activity [1]: Active
- Activity [2]: Active

SMILES: CC(C)(C)NC(=O)N[C@H](C(=O)N1C[C@H]2[C@@H]([C@H]1C(=O)NC(CC1CCC1)C(=O)C(N)=O)C2(C)C)C(C)(C)C (some centres undefined) [BOCEPREVIR]
- Activity [3]: Dose-dependent effect
- Activity [4]: 75%
- Activity [5]: 90%
- MNTC at 6 h [6]: 72.5 µM
- Activity [7]: 40%
- Activity [8]: 50%
- MNTC at 6 h [9]: 72.5 µM
- Activity [10]: Active
- Activity [11]: 25%
- Cmax [12]: 1720 ng/mL
- IC50 [13]: 1.59 µM

SMILES: CCC[C@H](NC(=O)[C@@H]1[C@H]2CCC[C@H]2CN1C(=O)[C@@H](NC(=O)[C@@H](NC(=O)c1cnccn1)C1CCCCC1)C(C)(C)C)C(=O)C(=O)NC1CC1 [TELAPREVIR]
- Activity [4]: inactive
- Activity [5]: inactive
- MNTC at 6 h [6]: 72.5 µM
- MNTC at 6 h [9]: 72.5 µM
- inhibition [14]: 100%
- IC50 [13]: 55.7 µM
